Source: ChEMBL document CHEMBL5252546, “Salutaxel, a Conjugate of Docetaxel and a Muramyl Dipeptide (MDP) Analogue, Acts as Multifunctional Prodrug That Inhibits Tumor Growth and Metastasis” (J Med Chem, 2018)
Active and inactive are the calls of the source. No cut-off for these calls is given here.

Legend:
[1] = MRT in mouse tumor implanted with mouse 4T1 cells at 5.7 mg/kg,iv measured upto 72 hrs; assay type: ADME, organism-based, Neoplasm
[2] = Cmax in mouse plasma implanted with mouse 4T1 cells at 5.7 mg/kg,iv measured upto 72 hrs; assay type: ADME, organism-based; set-up: dose 5.7 mg/kg, time < 72 hrs, route iv
[3] = Tmax in mouse tumor implanted with mouse 4T1 cells at 5.7 mg/kg,iv measured upto 72 hrs; assay type: ADME, organism-based, Neoplasm
[4] = Drug concentration in plasma of Beagle dog at 1.14 mg/kg,iv measured upto 24 hrs; assay type: ADME, organism-based, Canis lupus familiaris; details: in vivo
In short: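 Taxane given as a single intravenous dose: 2.28 mg/kg to rats by injection and 1.14 mg/kg to Beagle dogs by infusion. Plasma concentrations were then measured.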

4T1 [5] = assay: Antitumor activity against mouse 4T1 cells xenografted with BALB/c mouse assessed as decrease in lung metastasis at 5.7 mg/kg,iv administrated once per week for 4 weeks; assay type: functional, organism-based
In short: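 4T1 cells injected into mammary fat pads of BALB/c mice. Dosing iv once per week for 4 weeks, saline vehicle; single-agent arms were given alone or with the peptide component (5b or 6). Endpoints were body weight, tumour volume, tumour weight, lung metastatic nodule count and lung metastasis score. Mean ± SEM, n = 10; ANOVA and Student's t test.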

[6] = Toxicity in BALB/c mouse xenografted with human A549/Taxol cells assessed as side effects at 5.7 mg/kg,iv administrated once per week for 3 weeks; assay type: organism-based, A549/TR; details: in vivo, 504 h
In short: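 Nude BALB/c nu/nu mice received subcutaneous human tumour cells into the right flank. Dosing started at mean tumour volume of 100–120 mm3, iv once weekly for 3 weeks; the taxane arm was an equimolar control. Body weight and overt side effects were monitored. Mean ± SEM, n = 8.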

4T1 [7] = assay: Antitumor activity against mouse 4T1 cells implanted in BALB/c mouse assessed as decrease in lung metastasis at 5.7 mg/kg,iv administrated once per week for 4 weeks in presence of MDA-205 by H and E staining based assay; assay type: functional, organism-based
In short: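 BALB/c mice bearing orthotopic mammary fat pad 4T1 tumors, dosed iv weekly for 4 weeks with saline vehicle as control. Lung sections stained with hematoxylin and eosin and examined by light microscopy at 40× for metastasis, inflammatory infiltration and alveolar wall thickening.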

[8] = Half life in mouse plasma implanted with mouse 4T1 cells at 10 mg/kg,iv measured upto 72 hrs; assay type: ADME, organism-based
[9] = Plasma protein binding in dog plasma incubated for 4 hrs; assay type: ADME, cell-free, Canis lupus familiaris; details: read-out: PPB (converted)
[10] = Drug metabolism in rat plasma assessed as metabolite MDA-205 formation at 4 mg/kg,iv measured after 24 hrs; assay type: ADME, organism-based; details: in vivo
[11] = Drug metabolism in rat plasma assessed as metabolite docetaxel formation at 4 mg/kg,iv measured after 24 hrs; assay type: ADME, organism-based; details: in vivo
[12] = Prodrug conversion in mouse plasma implanted with mouse 4T1 cells assessed as AUC (0-t) of docetaxel at 4 mg/kg,iv measured upto 72 hrs; assay type: ADME, organism-based; set-up: time < 72 hrs, dose 4 mg/kg, route iv; details: in vivo
[13] = Drug concentration in plasma of rat assessed as docetaxel concentration at 2 to 8 mg/kg,iv measured upto 24 hrs; assay type: ADME, organism-based; details: in vivo, dose 2-8 mg/kg
In short: (§1)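 Rats were given a single iv injection at 2, 4 or 8 mg/kg. Plasma parent drug and released docetaxel were followed over time. Cmax, Tmax, AUC, MRT, t1/2, CL and Vss were reported for males, females and all animals combined.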

[14] = Volume of distribution at steady state in rat at 4 mg/kg,iv measured upto 24 hrs; assay type: ADME, organism-based; details: in vivo, read-out: Vdss
[15] = Volume of distribution at steady state in female rat at 2 mg/kg,iv measured upto 24 hrs; assay type: ADME, organism-based; details: in vivo, read-out: Vdss
[16] = Clearance in Beagle dog at 2 mg/kg,iv measured upto 24 hrs; assay type: ADME, organism-based, Canis lupus familiaris; details: in vivo
In short: (§2)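 Beagle dogs were given a single iv infusion at 1, 2 or 4 mg/kg. Plasma parent drug and released docetaxel were followed over time. Cmax, Tmax, AUC, MRT, t1/2, CL and Vss were reported by sex and for all dogs combined.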

[17] = Clearance in Beagle dog at 1 mg/kg,iv measured upto 24 hrs; assay type: ADME, organism-based, Canis lupus familiaris; details: in vivo; in short: as §2
[18] = Half life in male Beagle dog at 2 mg/kg,iv measured upto 24 hrs; assay type: ADME, organism-based, Canis lupus familiaris; details: in vivo
[19] = MRT (0 to infinity) in Beagle dog at 2 mg/kg,iv measured upto 24 hrs; assay type: ADME, organism-based, Canis lupus familiaris; details: in vivo
[20] = AUC (0-t) in female Beagle dog at 4 mg/kg,iv measured upto 24 hrs; assay type: ADME, organism-based, Canis lupus familiaris; set-up: dose 4 mg/kg, time < 24 hrs, route iv; details: in vivo
In short: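 Single iv dose: rats 2, 4 or 8 mg/kg by intravenous injection; Beagle dogs 1, 2 or 4 mg/kg by intravenous infusion. Plasma concentration–time data were analysed by sex and pooled. Reported parameters: Cmax, Tmax, AUC0−t, AUC0−∞, MRT0−∞, t1/2, CL, Vss, given as mean ± SD.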

[21] = Tmax in rat at 8 mg/kg,iv measured upto 24 hrs; assay type: ADME, organism-based; details: in vivo
[22] = Cmax in male rat at 4 mg/kg,iv measured upto 24 hrs; assay type: ADME, organism-based; set-up: time < 24 hrs, dose 4 mg/kg, route iv; details: in vivo; in short: as §1
[23] = Cmax in rat at 4 mg/kg,iv measured upto 24 hrs; assay type: ADME, organism-based; set-up: dose 4 mg/kg, time < 24 hrs, route iv; details: in vivo; in short: as §1
[24] = Cmax in male rat at 8 mg/kg,iv measured upto 24 hrs; assay type: ADME, organism-based; set-up: time < 24 hrs, dose 8 mg/kg, route iv; details: in vivo; in short: as §1
[25] = Cmax in rat at 8 mg/kg,iv measured upto 24 hrs; assay type: ADME, organism-based; set-up: time < 24 hrs, dose 8 mg/kg, route iv; details: in vivo; in short: as §1
[26] = Cmax in male Beagle dog at 4 mg/kg,iv measured upto 24 hrs; assay type: ADME, organism-based, Canis lupus familiaris; set-up: time < 24 hrs, dose 4 mg/kg, route iv; details: in vivo; in short: as §2
[27] = Toxicity in Beagle dog assessed as decrease in body temperature at 1 to 4 mg/kg,iv; assay type: organism-based, Canis lupus familiaris; details: in vivo, dose 1-4 mg/kg
Cytochrome P450 2C19 = Cytochrome P450 2C19 (Homo sapiens, UniProt P33261); assay: Inhibition of CYP2C19 in human liver microsomes using probe substrate at 0.1 to 100 uM in presence of NADPH; assay type: ADME, Microsome; details: dose 0.1-100 µM
[28] = Drug metabolism in rat hepatocytes assessed as MDA-205 metabolite formation at 20 uM incubated for 180 mins; assay type: ADME, cell-based, Hepatocyte; details: 3 h
[29] = Drug metabolism in dog hepatocytes assessed as docetaxel metabolite formation at 20 uM incubated for 180 mins; assay type: ADME, cell-based, Canis lupus familiaris, Hepatocyte; details: 3 h
[30] = Stability in monkey plasma assessed as compound remaining at 1 uM incubated for 6 hrs; assay type: ADME, cell-free, Macaca mulatta; details: rhesus monkey
4T1 [31] = assay: Antitumor activity against mouse 4T1 cells implanted in BALB/c mouse assessed as decrease in spleen MDSC cells at 5 mg/kg,iv measured after 28 days (reference value: 38%); assay type: functional; set-up: scale not given: the % may be the effect or the level left; details: time 28 day
4T1 [32] = assay: Antitumor activity against mouse 4T1 cells implanted in BALB/c mouse assessed as decrease in tumor MMP9 expression level at 5 to 20 mg/kg,iv administrated once per week for 4 weeks by western blot assay; assay type: functional, organism-based; details: dose 5-20 mg/kg
In short: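 4T1 fat-pad model in BALB/c mice, iv once weekly for 4 weeks; MMP9, MMP2 and NOD1 in spleen, lung and tumour by western blot, β-actin loading control; bands averaged over five mice per group, representative of two independent experiments.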

4T1 [33] = assay: Antitumor activity against mouse 4T1 cells implanted in BALB/c mouse assessed as decrease in MMP8 mRNA expression in lung at 20 mg/kg,iv administrated qd for 2 days by qRT-PCR analysis; assay type: functional, organism-based; details: time 2.0 day
In short: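 Day 19 after 4T1 implantation, mice randomised into five groups; iv vehicle or 20 mg/kg plus ip C12-iE-DAP (50 μg/mouse) and MDP (100 μg/mouse) once daily for 2 days; killed after 48 h; lung mRNA for MMP8, MMP9, PROK2, S100A8, S100A9 and IL-1β by qPCR; mean ± SEM.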

Cytochrome P450 2C19, sequence (P33261 whole entry): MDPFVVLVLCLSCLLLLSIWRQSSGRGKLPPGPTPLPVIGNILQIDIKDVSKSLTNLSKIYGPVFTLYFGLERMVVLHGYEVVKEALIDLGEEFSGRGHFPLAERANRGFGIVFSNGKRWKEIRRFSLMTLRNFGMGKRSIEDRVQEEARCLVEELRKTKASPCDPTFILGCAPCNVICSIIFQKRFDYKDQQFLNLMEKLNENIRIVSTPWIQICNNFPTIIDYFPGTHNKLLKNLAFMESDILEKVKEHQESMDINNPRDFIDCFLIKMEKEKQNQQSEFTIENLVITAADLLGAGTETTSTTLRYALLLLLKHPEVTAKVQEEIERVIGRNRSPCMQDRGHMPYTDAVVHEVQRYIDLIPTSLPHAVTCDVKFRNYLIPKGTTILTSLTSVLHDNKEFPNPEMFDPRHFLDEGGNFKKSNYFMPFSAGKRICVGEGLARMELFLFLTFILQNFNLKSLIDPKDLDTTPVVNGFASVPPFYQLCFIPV

CC(=O)O[C@@]12CO[C@@H]1C[C@H](O)[C@@]1(C)C(=O)[C@H](O)C3=C(C)[C@@H](OC(=O)[C@H](O)[C@@H](NC(=O)OC(C)(C)C)c4ccccc4)C[C@@](O)([C@@H](OC(=O)c4ccccc4)[C@H]21)C3(C)C [DOCETAXEL ANHYDROUS]
MRT [1]: 73.3 h | Cmax [2]: 8.09 µM | Tmax [3]: 30 min | Drug uptake [4]: 0.8% | Activity (4T1 [5]): Active | Activity [6]: Non-Toxic | Activity (4T1 [7]): Active

CC(=O)O[C@@]12CO[C@@H]1C[C@H](O)[C@@]1(C)C(=O)[C@H](O)C3=C(C)[C@@H](OC(=O)[C@H](OC(=O)CCC(=O)NCCCC[C@H](NC(=O)CC[C@@H](NC(=O)[C@H](C)NC(=O)/C=C/c4ccc(F)cc4Cl)C(N)=O)C(=O)O)[C@@H](NC(=O)OC(C)(C)C)c4ccccc4)C[C@@](O)([C@@H](OC(=O)c4ccccc4)[C@H]21)C3(C)C
half-life [8]: 41.4 min | fraction unbound at 4 h [9]: 0.003 | Drug metabolism [10]: Metabolite_Detected | Drug metabolism [11]: Metabolite_Detected | AUCt [12]: 8.43 µM·h | Drug uptake [13]: 0.79% | Vd [14]: 0.076 L/kg | Vd [15]: 0.067 L/kg | clearance [16]: 6.08 mL/min/kg | clearance [17]: 11.5 mL/min/kg | half-life [18]: 30.2 min | MRT inf [19]: 14.2 min | AUC(0-t) at 24 h [20]: 20300 ng·h/mL | Tmax [21]: 4.98 min | Cmax [22]: 37900 ng/mL | Cmax [23]: 34200 ng/mL | Cmax [24]: 61900 ng/mL | Cmax [25]: 62200 ng/mL | Cmax [26]: 29600 ng/mL | Activity [27]: Toxic | inhibition (INH) (Cytochrome P450 2C19): Not Active | Drug metabolism [28]: Metabolite_Detected | Drug metabolism [29]: Metabolite_Detected | Stability [30]: Stable | Activity (4T1 [31]): 36.2% | Activity (4T1 [32]): inactive | Activity (4T1 [33]): Active
